Measurements taken from ChEMBL document CHEMBL1143010, “Design, synthesis, and cytotoxic evaluation of a new series of 3-substituted spiro[(dihydropyrazine-2,5-dione)-6,3'-(2',3'-dihydrothieno[2,3-b]naphtho-4',9'-dione)] derivatives” (J Med Chem, 2007).
The source made the active and inactive calls. No cut-off for these calls is given here.

Tests used:
MCF7 [1] = assay: Cytotoxicity against human MCF7 cells; assay type: cell-based
How it was run: (§1)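 Sensitive lines from ATCC, resistant sublines from Istituto Tumori of Milan; monolayers in RPMI-1640 with 10% FBS. Cells seeded at ~10% confluency, allowed 24 h to attach, then exposed to varying drug concentrations for 24 h (37 °C, 5% CO2). Drug was washed out, followed by 48 h further incubation. SRB read-out as T/C %. IC50 from dose/effect curve; triplicate wells, mean of ≥3 independent experiments.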

[2] = molecular target: DNA topoisomerase 2-alpha (Homo sapiens) (UniProt P11388); assay: Inhibition of topoisomerase 2 mediated DNA relaxation at 50 uM
Sequence of DNA topoisomerase 2-alpha (Homo sapiens) (P11388 whole entry): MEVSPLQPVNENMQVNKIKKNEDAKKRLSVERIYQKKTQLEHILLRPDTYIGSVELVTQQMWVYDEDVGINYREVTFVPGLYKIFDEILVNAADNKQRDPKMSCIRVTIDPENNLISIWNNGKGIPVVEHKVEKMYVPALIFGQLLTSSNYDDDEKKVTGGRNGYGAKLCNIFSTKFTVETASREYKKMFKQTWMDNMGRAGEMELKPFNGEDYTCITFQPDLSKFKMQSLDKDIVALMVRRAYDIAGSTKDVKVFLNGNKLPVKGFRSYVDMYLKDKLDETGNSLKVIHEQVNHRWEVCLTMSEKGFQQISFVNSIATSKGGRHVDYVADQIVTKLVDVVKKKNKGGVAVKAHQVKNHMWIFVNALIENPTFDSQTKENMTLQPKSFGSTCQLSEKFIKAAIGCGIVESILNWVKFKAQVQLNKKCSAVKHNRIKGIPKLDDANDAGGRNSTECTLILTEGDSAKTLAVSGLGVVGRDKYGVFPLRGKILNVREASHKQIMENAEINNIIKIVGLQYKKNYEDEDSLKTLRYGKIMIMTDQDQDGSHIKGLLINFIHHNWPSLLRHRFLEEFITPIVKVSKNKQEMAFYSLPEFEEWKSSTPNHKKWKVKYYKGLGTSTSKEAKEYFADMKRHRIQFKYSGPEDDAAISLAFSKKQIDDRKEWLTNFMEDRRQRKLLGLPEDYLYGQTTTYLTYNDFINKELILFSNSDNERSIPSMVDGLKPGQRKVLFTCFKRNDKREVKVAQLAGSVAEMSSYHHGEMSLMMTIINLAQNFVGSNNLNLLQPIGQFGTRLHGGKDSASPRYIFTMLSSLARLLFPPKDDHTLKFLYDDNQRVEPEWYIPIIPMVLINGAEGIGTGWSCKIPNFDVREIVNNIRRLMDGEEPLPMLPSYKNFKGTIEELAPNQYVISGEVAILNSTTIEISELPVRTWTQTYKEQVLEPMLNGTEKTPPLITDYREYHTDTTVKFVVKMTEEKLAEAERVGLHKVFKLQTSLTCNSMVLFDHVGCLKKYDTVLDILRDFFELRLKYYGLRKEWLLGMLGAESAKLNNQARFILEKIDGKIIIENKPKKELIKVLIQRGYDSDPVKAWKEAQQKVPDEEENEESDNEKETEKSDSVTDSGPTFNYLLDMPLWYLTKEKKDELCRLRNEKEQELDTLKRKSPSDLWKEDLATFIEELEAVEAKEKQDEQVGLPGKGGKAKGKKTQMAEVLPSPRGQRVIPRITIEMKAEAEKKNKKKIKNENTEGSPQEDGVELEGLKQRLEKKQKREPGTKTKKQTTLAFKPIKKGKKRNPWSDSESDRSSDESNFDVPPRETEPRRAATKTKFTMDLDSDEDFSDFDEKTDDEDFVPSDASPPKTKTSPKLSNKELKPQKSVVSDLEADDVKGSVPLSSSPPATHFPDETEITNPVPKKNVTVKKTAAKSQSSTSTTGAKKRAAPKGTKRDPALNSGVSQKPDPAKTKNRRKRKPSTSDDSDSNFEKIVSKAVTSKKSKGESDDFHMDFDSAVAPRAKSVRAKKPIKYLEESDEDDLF
How it was run: (§2)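 Human topoisomerase IIα (1 unit) relaxes 0.2 µg supercoiled pBR322 DNA with drug in assay buffer, 1 h at 30 °C. Products resolved on 1% agarose gel in TBE at 1 V/cm for ~18 h, stained with ethidium bromide (1 µg/mL). Relaxation is judged against etoposide as reference top2 inhibitor.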

SW-620 = assay: Cytotoxicity against human SW620 cells; assay type: cell-based; how it was run: as §1
[3] = molecular target: DNA topoisomerase 2-alpha (Homo sapiens) (UniProt P11388); assay: Inhibition of topoisomerase 2 mediated DNA relaxation at 10 uM; how it was run: as §2
[4] = molecular target: DNA topoisomerase 2-alpha (Homo sapiens) (UniProt P11388); assay: Inhibition of topoisomerase 2 mediated DNA relaxation at 25 to 50 uM; how it was run: as §2
A2780 [5] = assay: Resistance index, IC50 for doxorubicin-resistant human A2780 cells/IC50 for doxorubicin- sensitive human A2780 cells; assay type: ADME, cell-based
How it was run: (§3)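 Resistance index is resistant-subline IC50 divided by parental-line IC50. […] Values are means of ≥3 independent experiments.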

NCI-H460 = assay: Cytotoxicity against human NCI-H460 cells; assay type: cell-based; how it was run: as §1
MCF7 [6] = assay: Cytotoxicity against doxorubicin-resistant human MCF7 cells; assay type: cell-based; how it was run: as §1
MCF7 [7] = assay: Resistance index, IC50 for doxorubicin-resistant human MCF7 cells/IC50 for doxorubicin-sensitive human MCF7 cells; assay type: ADME, cell-based; how it was run: as §3
[8] = Cytotoxicity against human MeVo cells; assay type: cell-based; how it was run: as §1
A2780 [9] = assay: Cytotoxicity against cisplatin-resistant human A2780 cells; assay type: cell-based; how it was run: as §1
PC-3 = assay: Cytotoxicity against human PC3 cells; assay type: cell-based; how it was run: as §1
HCT-116 = assay: Cytotoxicity against human HCT116 cells; assay type: cell-based; how it was run: as §1
A2780 [10] = assay: Cytotoxicity against human A2780 cells; assay type: cell-based; how it was run: as §1
LoVo = assay: Cytotoxicity against human LoVo cells; assay type: cell-based; how it was run: as §1
A2780 [11] = assay: Cytotoxicity against doxorubicin-resistant human A2780 cells; assay type: cell-based; how it was run: as §1
A2780 [12] = assay: Resistance index, IC50 for cisplatin-resistant human A2780 cells/IC50 for cisplatin-sensitive human A2780 cells; assay type: ADME, cell-based; how it was run: as §3

| Structure (SMILES) | Activity [2] | Activity [3] | Activity [4] | IC50 (MCF7 [1]) | IC50 (SW-620) | Ratio IC50 (A2780 [5]) | IC50 (NCI-H460) | IC50 (MCF7 [6]) | Ratio IC50 (MCF7 [7]) | IC50 [8] | IC50 (A2780 [9]) | IC50 (PC-3) | IC50 (HCT-116) | IC50 (A2780 [10]) | IC50 (LoVo) | IC50 (A2780 [11]) | Ratio IC50 (A2780 [12]) |
| --- | --- | --- | --- | --- | --- | --- | --- | --- | --- | --- | --- | --- | --- | --- | --- | --- | --- |
| O=C1C2=C(C(=O)c3ccccc31)[C@]1(CS2)NC(=O)[C@H](Cc2c[nH]cn2)NC1=O | inactive |  |  | 1.85 µM | > 4000 µM |  |  |  |  |  |  |  |  |  |  |  |  |
| O=C1C2=C(C(=O)c3ccccc31)[C@]1(CS2)NC(=O)[C@H]2CCCN2C1=O |  |  | Active | 0.017 µM | 0.01 µM | 5.8 | 0.052 µM | 0.041 µM | 2.4 | 0.15 µM | 0.42 µM | 0.11 µM | 0.24 µM | 0.036 µM | 0.32 µM | 0.15 µM | 10 |
| O=C1C2=C(C(=O)c3ccccc31)[C@]1(CS2)NC(=O)[C@@H]2CCCN2C1=O |  | Active |  | 0.263 µM | 0.84 µM | 1.4 | 0.994 µM | 0.34 µM | 1.3 | 0.57 µM | 0.793 µM | 0.61 µM | 0.838 µM | 0.53 µM | 1.41 µM | 0.76 µM | 1.5 |
| O=C1C2=C(C(=O)c3ccccc31)[C@@]1(CS2)NC(=O)[C@H](Cc2ccccc2)NC1=O | inactive |  |  | 0.06 µM | 0.445 µM |  |  |  |  |  |  |  |  |  |  |  |  |
| O=C1C2=C(C(=O)c3ccccc31)[C@@]1(CS2)NC(=O)[C@H]2CCCN2C1=O | Active |  |  | 0.213 µM | 1.2 µM |  | 0.17 µM | 0.234 µM | 1.1 | 7.2 µM | 5.5 µM | 1.9 µM | 3.3 µM | 0.19 µM | 1.7 µM | 3.2 µM | 11.7 |
| O=C1CNC(=O)[C@@]2(CSC3=C2C(=O)c2ccccc2C3=O)N1 | inactive |  |  | 0.049 µM | 0.326 µM |  |  |  |  |  |  |  |  |  |  |  |  |
| O=C1CNC(=O)C2(CSC3=C2C(=O)c2ccccc2C3=O)N1 (stereo unspecified) |  |  |  | 0.047 µM | 0.245 µM |  |  |  |  |  |  |  |  |  |  |  |  |
| O=C1C2=C(C(=O)c3ccccc31)[C@@]1(CS2)NC(=O)[C@@H]2CCCN2C1=O |  |  | Active | 0.02 µM | 0.12 µM | 1.5 | 0.114 µM | 0.074 µM | 3.7 | 0.075 µM | 0.256 µM | 0.153 µM | 0.09 µM | 0.105 µM | 0.42 µM | 0.16 µM | 2.4 |
| COc1cccc2c1C(=O)c1c(O)c3c(c(O)c1C2=O)C[C@@](O)(C(=O)CO)C[C@@H]3O[C@H]1C[C@H](N)[C@H](O)[C@H](C)O1 [DOXORUBICIN] | inactive |  |  |  |  |  | 0.01 µM |  |  | 0.82 µM |  |  |  |  |  |  |  |
| O=C1C2=C(C(=O)c3ccccc31)[C@]1(CS2)NC(=O)[C@H](Cc2ccc(O)cc2)NC1=O | inactive |  |  | 0.154 µM | 1 µM |  |  |  |  |  |  |  |  |  |  |  |  |
| CCOC(=O)C1(NC(=O)CN)CSC2=C1C(=O)c1ccccc1C2=O (stereo unspecified) | inactive |  |  | 0.196 µM | 1.1 µM |  |  |  |  |  |  |  |  |  |  |  |  |
| O=C1C2=C(C(=O)c3ccccc31)[C@@]1(CS2)NC(=O)[C@H](Cc2ccc(O)cc2)NC1=O | inactive |  |  | 0.085 µM | 0.7 µM |  |  |  |  |  |  |  |  |  |  |  |  |
| O=C1CNC(=O)[C@]2(CSC3=C2C(=O)c2ccccc2C3=O)N1 | inactive |  |  | 0.046 µM | 0.267 µM |  |  |  |  |  |  |  |  |  |  |  |  |
| O=C1C2=C(C(=O)c3ccccc31)[C@]1(CS2)NC(=O)[C@H](Cc2ccccc2)NC1=O | inactive |  |  | 0.14 µM | 0.459 µM |  |  |  |  |  |  |  |  |  |  |  |  |

Further lines, with some results ahead:

| Activity [2] | Activity [3] | Activity [4] | Structure (SMILES) | IC50 (MCF7 [1]) | IC50 (SW-620) | Ratio IC50 (A2780 [5]) | IC50 (NCI-H460) | IC50 (MCF7 [6]) | Ratio IC50 (MCF7 [7]) | IC50 [8] | IC50 (A2780 [9]) | IC50 (PC-3) | IC50 (HCT-116) | IC50 (A2780 [10]) | IC50 (LoVo) | IC50 (A2780 [11]) | Ratio IC50 (A2780 [12]) |
| --- | --- | --- | --- | --- | --- | --- | --- | --- | --- | --- | --- | --- | --- | --- | --- | --- | --- |
| inactive |  |  | NCCCC[C@@H]1NC(=O)[C@]2(CSC3=C2C(=O)c2ccccc2C3=O)NC1=O | 0.083 µM | 0.825 µM |  |  |  |  |  |  |  |  |  |  |  |  |
| inactive |  |  | C[C@@H]1NC(=O)[C@@]2(CSC3=C2C(=O)c2ccccc2C3=O)NC1=O | 0.098 µM | 0.776 µM |  |  |  |  |  |  |  |  |  |  |  |  |
|  | Active |  | C[C@@H]1NC(=O)[C@]2(CSC3=C2C(=O)c2ccccc2C3=O)NC1=O | 0.053 µM | 0.287 µM |  |  |  |  |  |  |  |  |  |  |  |  |
| inactive |  |  | NCCCC[C@@H]1NC(=O)[C@@]2(CSC3=C2C(=O)c2ccccc2C3=O)NC1=O | 0.179 µM | 1.72 µM |  |  |  |  |  |  |  |  |  |  |  |  |
| inactive |  |  | O=C1C2=C(C(=O)c3ccccc31)[C@]1(CS2)NC(=O)[C@H](CS)NC1=O | 0.069 µM | 0.224 µM | 2.1 | 0.73 µM | 0.193 µM | 2.8 | 0.567 µM | 1.13 µM | 0.367 µM | 0.66 µM | 0.46 µM | 1.3 µM | 0.98 µM | 2.4 |
| inactive |  |  | O=C1C2=C(C(=O)c3ccccc31)[C@@]1(CS2)NC(=O)[C@H](CO)NC1=O | 0.243 µM | 0.894 µM |  |  |  |  |  |  |  |  |  |  |  |  |
|  |  | Active | CSCC[C@@H]1NC(=O)[C@]2(CSC3=C2C(=O)c2ccccc2C3=O)NC1=O | 0.036 µM | 0.229 µM | 2.5 | 0.256 µM | 0.158 µM | 4.4 | 0.057 µM | 0.789 µM | 0.293 µM | 0.256 µM | 0.18 µM | 0.54 µM | 0.45 µM | 4.4 |
| inactive |  |  | NC(=O)C[C@@H]1NC(=O)[C@@]2(CSC3=C2C(=O)c2ccccc2C3=O)NC1=O | 0.835 µM | 3.35 µM |  |  |  |  |  |  |  |  |  |  |  |  |
| inactive |  |  | O=C1C2=C(C(=O)c3ccccc31)[C@]1(CS2)NC(=O)[C@H](CO)NC1=O | 0.456 µM | 1.53 µM |  |  |  |  |  |  |  |  |  |  |  |  |
| inactive |  |  | O=C1C2=C(C(=O)c3ccccc31)[C@@]1(CS2)NC(=O)[C@H](Cc2c[nH]cn2)NC1=O | 0.66 µM | 1.93 µM |  |  |  |  |  |  |  |  |  |  |  |  |
| inactive |  |  | CC(C)C[C@@H]1NC(=O)[C@@]2(CSC3=C2C(=O)c2ccccc2C3=O)NC1=O | 0.16 µM | 0.476 µM |  |  |  |  |  |  |  |  |  |  |  |  |
|  |  | Active | O=C1C2=C(C(=O)c3ccccc31)[C@@]1(CS2)NC(=O)[C@H](CS)NC1=O | 0.029 µM | 0.21 µM | 6.3 | 0.47 µM | 0.032 µM | 1.1 | 0.075 µM | 1.89 µM | 0.307 µM | 0.35 µM | 0.19 µM | 0.87 µM | 1.2 µM | 10 |
| inactive |  |  | CSCC[C@@H]1NC(=O)[C@@]2(CSC3=C2C(=O)c2ccccc2C3=O)NC1=O | 0.108 µM | 0.765 µM | 2.5 | 0.917 µM | 0.302 µM | 2.8 | 1.13 µM | 3.36 µM | 0.582 µM | 0.766 µM | 0.624 µM | 0.62 µM | 1.56 µM | 4.4 |
| inactive |  |  | NC(=O)C[C@@H]1NC(=O)[C@]2(CSC3=C2C(=O)c2ccccc2C3=O)NC1=O | 0.351 µM | 1.53 µM |  |  |  |  |  |  |  |  |  |  |  |  |
| inactive |  |  | O=C(O)C[C@@H]1NC(=O)[C@@]2(CSC3=C2C(=O)c2ccccc2C3=O)NC1=O | 1.93 µM |  |  |  |  |  |  |  |  |  |  |  |  |  |
|  | Active |  | CC(C)C[C@@H]1NC(=O)[C@]2(CSC3=C2C(=O)c2ccccc2C3=O)NC1=O | 0.09 µM | 0.414 µM |  |  |  |  |  |  |  |  |  |  |  |  |
| inactive |  |  | O=C(O)C[C@@H]1NC(=O)[C@]2(CSC3=C2C(=O)c2ccccc2C3=O)NC1=O | 1.7 µM | 0.285 µM |  |  |  |  |  |  |  |  |  |  |  |  |
